High-throughput results as filed in PubChem.
PAD4 inh = blocks human protein arginine deiminase 4; Q9UM07; recombinant PAD4, RCA probe fluorescence polarization; inhibition, % at 6.36 µM; actives 0.41% (n = 330,000); AID 485272;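 active = percent inhibition above a cutoff equal to the mean of all tested compounds plus 3 SD, cut at about 15% in these data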;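 also: 0% = PAD4 with RCA probe and DMSO and 100% = probe without PAD4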
TDP2 absorb = TDP2 (human) inhibition, absorbance primary screen | O95551 | recombinant TDP2, T5PNP hydrolysis, p-nitrophenol absorbance 415 nm | inhibition, % at 12.8 µM | actives 0.34% (n = 370,000) | AID 720702;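 active = inhibition above the mean of all tested compounds plus 3 SD, set per campaign, cut at about 25% in these data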;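 also: 0% = DMSO with enzyme and 100% = buffer with substrate but no TDP2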
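Assay system: Recombinant human TDP2 | Quantity: 120 nM TDP2 per well | Incubation: 2 h at 37 °C | Signal: Epi absorbance | Evaluation: Percent inhibition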
GSTO1 inh = counter-screen for RBBP9 inhibitors: inhibitors of human GSTO1 | AID 1974 | actives 1.1% (n = 300,000) | inhibition, % at 5.96 µM | recombinant GSTO1, activity-based probe fluorescence polarization;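 active = inhibition above the campaign mean inhibition plus 3 SD, cut at about 35% in these data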;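 also: 0% = GSTO1-1 with DMSO and 100% = wells lacking GSTO1-1 enzyme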
Apaf-1 inh = inhibitors of human Apaf-1 apoptosome; O14727; reconstituted apoptosome caspase-3 activity, DEVD-Rh110 fluorescence; inhibition, % at 20 µM; actives 0.71% (n = 330,000); active = inhibition of at least 40% at 20 µM;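 also: plate controls were DMSO wells for no effect and DEVD-CHO caspase inhibitor wells for full effect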
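Material: biochemical Apaf-1 apoptosome reconstitution. Medium: Hepes buffer, pH 7.5. Also added: cytochrome c activation, bis-DEVD rhodamine 110 substrate. Timing: 30 min compound preincubation, 50 min activation, room temperature. Measured by: rhodamine 110 fluorescence at Ex 480/Em 540 nm.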
CTSL1 counter = counter-screen for PFM18AAP inhibitors: inhibitors of F. hepatica cathepsin L1 | recombinant F. hepatica cathepsin L1, Z-Leu-Arg-MCA fluorescence | inhibition, % at 5.96 µM | actives 0.49% (n = 300,000);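 active = inhibition above the mean of all tested compounds plus 3 SD, set per screening campaign, cut at about 17% in these data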;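 also: 0% = plate median of test compound wells and 100% = 1 µM Z-Phe-Ala-diazomethylketone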
An asterisk follows results filed as active. Shown are actives, neighbours in structure and some others; about 1.8% of the full set was active somewhere.

O=C(Oc1ccc(OC(=O)c2ccncc2)cc1)c1ccncc1 was read as PAD4 inh -5, TDP2 absorb -13, GSTO1 inh 35*, Apaf-1 inh 1 and CTSL1 counter 1.
Screening O=C(COC(=O)CSc1ccc([N+](=O)[O-])cc1)NCc1cccs1 returned PAD4 inh -4, TDP2 absorb 0, GSTO1 inh 3, Apaf-1 inh 6 and CTSL1 counter 18*.
For COc1ccc(NC(=O)N2CCN(CCC#N)CC2)cc1 the results were PAD4 inh 0, TDP2 absorb 2, GSTO1 inh 3, Apaf-1 inh 0 and CTSL1 counter 17*.
COc1ccc(C(=O)CSc2nnc(-c3cc(C)on3)o2)cc1 was read as PAD4 inh -5, TDP2 absorb -5, GSTO1 inh 36*, Apaf-1 inh -10 and CTSL1 counter -1.
`COc1ccc(C(=O)Oc2ccc[nH]c2=O)cc1` gave PAD4 inh -2, TDP2 absorb 0, GSTO1 inh 7, Apaf-1 inh -1 and CTSL1 counter -5.
For C#CCOCCOCCOCCNc1nc(N2CCN(C(=O)CCCCCCCCCCNC(=O)[C@H](CCC(=O)O)n3cc(CCCCCN)nn3)CC2)nc(N2CCN(C(=O)CCCCCCCCCCNC(=O)[C@@H]([C@H](C)O)n3cc(C)nn3)CC2)n1 the results were PAD4 inh 3, GSTO1 inh 1, Apaf-1 inh 51* and CTSL1 counter -2.
Screening CC(=O)Nc1sc2c(c1-c1nc(-c3ccccc3)cs1)CCN(C(C)C)C2 returned TDP2 absorb 7.
`CC1CC(C)CN(CCC(=O)Nc2ccc(Br)cc2)C1` (stereo not given) gave PAD4 inh -2, TDP2 absorb 7, GSTO1 inh 4, Apaf-1 inh 5 and CTSL1 counter 18*.
Screening CC(=O)N1CCc2c(sc(NC(=O)c3cccc(N4C(=O)CCC4=O)c3)c2C(N)=O)C1 returned PAD4 inh 1, TDP2 absorb 6, GSTO1 inh 14, Apaf-1 inh 57* and CTSL1 counter 25*.
Screening COc1ccc(NS(=O)(=O)c2cccc(C(=O)N(C)Cc3cccs3)c2)cc1 returned PAD4 inh -3, TDP2 absorb -12, GSTO1 inh 14, Apaf-1 inh 8 and CTSL1 counter 27*.
Screening CC(=O)NCC(=O)OCC(=O)N1c2ccccc2Sc2ccccc21 returned PAD4 inh -7, TDP2 absorb 4, GSTO1 inh 1, Apaf-1 inh 0 and CTSL1 counter -23.
CCCCC(=O)N(Cc1ccccc1)c1ccccc1C(=O)Nc1cc(OC)ccc1OC was read as TDP2 absorb -4.
COC(=O)C(NC(C)=O)(Nc1ccccn1)C(F)(F)F (stereo not given) was read as PAD4 inh 1, TDP2 absorb -4, GSTO1 inh 8, Apaf-1 inh 20 and CTSL1 counter 0.
For CN(C)c1nc(SCC#N)nc(N2CCOCC2)n1 the results were PAD4 inh -2, TDP2 absorb 0, GSTO1 inh 8, Apaf-1 inh 0 and CTSL1 counter -6.
NC(=O)Cc1ncc(C(F)(F)F)cc1Cl was read as PAD4 inh -5, TDP2 absorb 4, GSTO1 inh 6, Apaf-1 inh -5 and CTSL1 counter 0.
O=C(OCc1cn(Cc2ccccc2F)nn1)N1CCCC1 was read as TDP2 absorb 0.
Screening COc1cc(C=Nn2c(-c3ccccc3F)n[nH]c2=S)ccc1OCc1ccccc1 returned TDP2 absorb 12.
CC(=O)Nc1ccc(S(=O)(=O)NCCC(=O)Nc2ccc(C)c(Cl)c2)cc1 was read as PAD4 inh -3, TDP2 absorb 8, GSTO1 inh 0, Apaf-1 inh -5 and CTSL1 counter 2.
CCN(CC)C(=O)CSc1nnc(-c2ccc(C(C)(C)C)cc2)n1Cc1ccco1 was read as TDP2 absorb -1.
COc1ccc2ccccc2c1C=NNC(=O)CN1CCN(Cc2ccccc2)CC1 was read as TDP2 absorb -11.
Screening COc1ccc(S(=O)(=O)N2CCCN(CC(=O)Nc3ccc(OC)c(Cl)c3)CC2)cc1 returned PAD4 inh 2, TDP2 absorb 6, GSTO1 inh 36*, Apaf-1 inh 11 and CTSL1 counter 8.
For O=C(Nc1nc2ccccc2s1)c1cc(-c2ccco2)nc2ccccc12 the results were PAD4 inh -4, TDP2 absorb -2, GSTO1 inh -9, Apaf-1 inh 18 and CTSL1 counter 5.
